According to paper PMC4277818 (Molecular imaging and biology : MIB : the official …, 2012):

Tested on: TRAP5b
Assay: Serum TRAP5b solid-phase immunoassay
Assay type: in vivo, C57BL/6 mice
Conditions: 0.3 mg/kg RANKL twice a day for 10 days; PET/CT imaging study, n=4
Summary of the method: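 Male C57BL/6 mice (~23 g) got RANKL s.c. in the nape in 50 μL saline, twice a day for 10 days, under brief isoflurane; controls got vehicle. Blood was taken by submandibular venous puncture before biodistribution or at sacrifice. Serum was spun at 10,000 rpm for 5 min at 4°C and stored at −20°C. Osteoclastic TRAP5b was measured by solid-phase immunoassay. P<0.05 was significant.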

B1: RANKL: receptor activator of nuclear factor κB ligand, cytokine stimulating osteoclastogenesis; provided by Amgen (protein, UniProt O14788 140-317, looked up)
Tumor necrosis factor ligand …: IRAEKAMVDGSWLDLAKRSKLEAQPFAHLTINATDIPSGSHKVSLSSWYHDRGWAKISNMTFSNGKLIVNQDGFYYLYANICFRHHETSGDLATEYLQLMVYVTKTSIKIPSSHTLMKGGSTKYWSGNSEFHFYSINVGGFFKLRSGEEISIEVSNPSLLDPDQDATYFGAFKVRDID
With B1 the “increase of serum TRAP5b, RANKL-treated vs control cohort” value was 1.6 fold.
